In ChEMBL document CHEMBL3808280, “GroEL/ES inhibitors as potential antibiotics” (Bioorg Med Chem Lett, 2016) one finds EC50 and IC50 data, which are given here for 5 compounds.

In assay [1] the test system is Staphylococcus aureus. Description: Antibacterial activity against methicillin susceptible Staphylococcus aureus subsp. aureus Seattle 1945 (ATCC 25923) assessed as reduction in bacterial growth incubated for 6 to 8 hrs.
For the next assay, the system named is Enterococcus faecium. In words: Antibacterial activity against multidrug resistant Enterococcus faecium NCTC 7171 (ATCC 19434) assessed as reduction in bacterial growth incubated for 6 to 8 hrs. The class given is functional, organism-based. The method, boiled down: (§1)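 Broth proliferation assay. S. aureus and MRSA grown in ATCC Medium 18, other pathogens in Brain Heart Infusion. Stagnant incubation at 37°C under breathable seal. OD600 read at mid-log (6-8 h) and corrected with bacteria-free baseline plates. EC50 by variable-slope nonlinear fit, at least triplicate.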

The subject of another assay is Enterobacter cloacae. Description: Antibacterial activity against multidrug resistant Enterobacter cloacae subsp. cloacae CDC 442-68 (ATCC 13047) assessed as reduction in bacterial growth incubated for 6 to 8 hrs. The class given is functional, organism-based. The method, boiled down:
as §1

For the next assay, the system named is Acinetobacter baumannii. Description: Antibacterial activity against multidrug resistant Acinetobacter baumannii 2208 (ATCC 19606) assessed as reduction in bacterial growth incubated for 6 to 8 hrs. Type of assay: functional. An outline of the steps:
as §1

For assay [2], the target named is T1, HSP60/HSP10 (Homo sapiens, UniProt P10809). Description: Inhibition of human HSP60/HSP10 expressed in Escherichia coli Rosetta2(DE3) cells assessed as reduction in denatured pig heart MDH ATPase activity by malachite green dye based assay.
Assay [3] concerns the target T2, E. coli GroEL/ES (Escherichia coli, UniProt P0A6F5). Description: Inhibition of Escherichia coli GroEL/GroES using Escherichia coli GroEL expressed in Escherichia coli DH5alpha cells and Escherichia coli GroES expressed in Escherichia coli BL21(DE3) cells assessed as reduction in native refolded rhodanese-mediated thiocyanate production by micro plate reader analysis.

The subject of assay [4] is Klebsiella pneumoniae subsp. pneumoniae. In words: Antibacterial activity against multidrug resistant Klebsiella pneumoniae subsp. pneumoniae NCTC 9633 (ATCC 13883) assessed as reduction in bacterial growth incubated for 6 to 8 hrs. The class given is functional, organism-based. The method, boiled down:
as §1

In another assay the test system is Pseudomonas aeruginosa. Description: Antibacterial activity against multidrug resistant Pseudomonas aeruginosa NCTC 10332 (ATCC 10145) assessed as reduction in bacterial growth incubated for 6 to 8 hrs. The class given is functional, organism-based. An outline of the steps:
as §1

In assay [5] the test system is Escherichia coli. Description: Antibacterial activity against Escherichia coli DH5alpha assessed as reduction in bacterial growth incubated for 6 to 8 hrs. The class given is functional, organism-based. The conditions noted are these: DH5[alpha].
The subject of another assay is HEK293. In words: Cytotoxicity against HEK293 cells assessed as reduction in cell viability after 48 hrs by alamar blue assay. The class given is cell-based. The note with it: Homo sapiens, HEK293, 48 h.
Assay [6] concerns Staphylococcus aureus. Description: Antibacterial activity against methicillin resistant Staphylococcus aureus subsp. aureus HPV107 (ATCC BAA-44) assessed as reduction in bacterial growth incubated for 6 to 8 hrs. The class given is functional, organism-based. The method, boiled down:
as §1

The subject of another assay is Bacillus subtilis. Description: Antibacterial activity against Bacillus subtilis 168 assessed as reduction in bacterial growth incubated for 6 to 8 hrs. The conditions noted are these: subsp. subtilis str. 168. Type of assay: functional, organism-based.
Assay [7] has as its system Escherichia coli. Description: Antibacterial activity against Escherichia coli SM101 assessed as reduction in bacterial growth incubated for 12 hrs by UV-Vis spectrophotometric analysis. The class given is functional, organism-based. The note with it: SM101, 12 h.
The target of assay [8] is T1, HSP60/HSP10. Description: Inhibition of human HSP60/HSP10 expressed in Escherichia coli Rosetta2(DE3) cells assessed as inhibition of denatured pig heart MDH refolding by measuring reduction in NADH production incubated for 60 mins by micro plate reader analysis. The method, boiled down: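 Pig heart MDH was denatured in guanidine-HCl (dMDH) and complexed with HSP60, then HSP10, in Tris pH 7.4/KCl/MgCl2/DTT buffer. EDTA quench (100 mM final); refolded MDH activity was followed with mesoxalate/NADH at 340 nm.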

Assay [9] deals with T2, E. coli GroEL/ES. In words: Inhibition of Escherichia coli GroEL/GroES using Escherichia coli GroEL expressed in Escherichia coli DH5alpha cells and Escherichia coli GroES expressed in Escherichia coli BL21(DE3) cells assessed as reduction in pig heart native refolded MDH-mediated NADH production by micro plate reader analysis. An outline of the steps: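 Native MDH counter-screen. GroEL/ES-dMDH refolding run 60 min at 37°C, then EDTA-quenched without compound. IC50 averaged from at least triplicate.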

For assay [10], the system named is Escherichia coli. In words: Antibacterial activity against acrB-deficient Escherichia coli MC4100 assessed as reduction in bacterial growth incubated for 6 to 8 hrs. The class given is functional, organism-based.
The target in assay [11] is T2, E. coli GroEL/ES. Description: Inhibition of Escherichia coli GroEL/GroES using Escherichia coli GroEL expressed in Escherichia coli DH5alpha cells and Escherichia coli GroES expressed in Escherichia coli BL21(DE3) cells assessed as inhibition of denatured rhodanese refolding by measuring reduction in thiocyanate production incubated for 60 mins by micro plate reader analysis. An outline of the steps:
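Urea-denatured rhodanese bound to GroEL/GroES in folding buffer containing thiosulfate. After 60 min at 37°C, thiocyanate reaction (KCN, thiosulfate, phosphate) run, then formaldehyde quench and ferric nitrate added. Fe(SCN)3 read at 460 nm after 15 min RT, with protein-free baseline plates.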

Assay [12] in a line: Cytotoxicity against human THLE3 cells assessed as reduction in cell viability after 48 hrs by alamar blue assay. Type of assay: cell-based. The note with it: THLE3, 48 h. (The colour change of resazurin is a common sign of viable cells or microbes.)
The target of assay [13] is T2, E. coli GroEL/ES. In words: Inhibition of Escherichia coli GroEL/GroES using Escherichia coli GroEL expressed in Escherichia coli DH5alpha cells and Escherichia coli GroES expressed in Escherichia coli BL21(DE3) cells assessed as inhibition of denatured pig heart MDH refolding by measuring reduction in NADH production incubated for 60 mins by micro plate reader analysis. An outline of the steps: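 Denatured MDH (guanidine-HCl/DTT, 30 min RT) bound to GroEL with GroES in Tris pH 7.4, KCl, MgCl2, DTT buffer. 60 min at 37°C, EDTA quench to 100 mM. Refolded MDH activity read with mesoxalate/NADH at 340 nm. Log-averaged IC50 from replicates.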

Assay [14] concerns the target T2, E. coli GroEL/ES. Description: Inhibition of Escherichia coli GroEL/GroES using Escherichia coli GroEL expressed in Escherichia coli DH5alpha cells and Escherichia coli GroES expressed in Escherichia coli BL21(DE3) cells assessed as reduction in denatured pig heart MDH ATPase activity by malachite green dye based assay.

A value given as a limit tells only on which side of the number the result lay.

T1 sequence (P10809 whole entry): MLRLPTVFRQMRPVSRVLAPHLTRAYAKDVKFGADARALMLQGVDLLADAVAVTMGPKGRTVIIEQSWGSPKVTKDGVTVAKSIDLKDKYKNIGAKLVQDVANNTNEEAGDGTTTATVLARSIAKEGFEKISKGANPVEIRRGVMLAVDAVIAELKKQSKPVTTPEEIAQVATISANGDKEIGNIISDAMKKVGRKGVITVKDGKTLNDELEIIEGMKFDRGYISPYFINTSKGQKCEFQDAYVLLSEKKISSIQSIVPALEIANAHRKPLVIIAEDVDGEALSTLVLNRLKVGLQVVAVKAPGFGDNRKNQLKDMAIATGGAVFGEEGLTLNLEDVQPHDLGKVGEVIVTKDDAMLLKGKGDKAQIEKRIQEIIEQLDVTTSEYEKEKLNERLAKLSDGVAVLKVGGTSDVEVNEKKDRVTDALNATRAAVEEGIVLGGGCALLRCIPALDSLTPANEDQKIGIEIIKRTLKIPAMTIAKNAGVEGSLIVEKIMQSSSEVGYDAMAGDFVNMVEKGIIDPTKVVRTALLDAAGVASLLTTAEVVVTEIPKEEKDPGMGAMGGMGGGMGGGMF
T1 sequence (P61604 whole entry, further chain): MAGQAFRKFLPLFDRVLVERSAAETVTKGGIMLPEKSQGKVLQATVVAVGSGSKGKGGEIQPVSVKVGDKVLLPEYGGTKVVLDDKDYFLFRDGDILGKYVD
T2 sequence (P0A6F5 whole entry, looked up): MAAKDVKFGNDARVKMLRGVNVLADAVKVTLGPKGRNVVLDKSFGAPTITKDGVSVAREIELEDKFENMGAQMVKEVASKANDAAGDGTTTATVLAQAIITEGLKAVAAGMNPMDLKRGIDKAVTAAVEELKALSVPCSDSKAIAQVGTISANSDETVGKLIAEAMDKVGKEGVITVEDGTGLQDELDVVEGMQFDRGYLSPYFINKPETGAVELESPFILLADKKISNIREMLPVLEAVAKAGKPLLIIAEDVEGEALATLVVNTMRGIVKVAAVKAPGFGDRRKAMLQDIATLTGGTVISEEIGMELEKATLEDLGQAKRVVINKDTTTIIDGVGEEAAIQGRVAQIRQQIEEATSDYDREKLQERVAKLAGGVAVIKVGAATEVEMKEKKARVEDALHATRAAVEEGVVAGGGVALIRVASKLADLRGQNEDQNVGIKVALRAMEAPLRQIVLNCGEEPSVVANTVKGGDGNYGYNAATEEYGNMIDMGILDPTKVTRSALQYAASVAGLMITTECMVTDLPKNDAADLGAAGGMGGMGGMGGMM

As usually defined, the EC50 is the concentration giving half of the maximal effect. For orientation: IC50 means the point on the concentration scale where inhibition reaches its midpoint. For `CNC(=O)Nc1ccc2nc(-c3ccco3)c(-c3ccco3)nc2c1`, the EC50 (with Staphylococcus aureus [1]; in the assay with Enterococcus faecium; in the assay on Enterobacter cloacae; in the assay with Acinetobacter baumannii; in [4]; with Pseudomonas aeruginosa) was > 100 µM in each case. Besides, the EC50 in the assay on Escherichia coli [5] is > 100 µM; in the assay with HEK293, > 100 µM; in the assay on Staphylococcus aureus [6] it was 94 µM; in the assay on Bacillus subtilis it was > 100 µM; with Escherichia coli [7], > 100 µM; with Escherichia coli [10], > 100 µM. Also, the EC50 in [12] is > 100 µM. In addition, the IC50 on HSP60/HSP10 [2] was > 250 µM; on E. coli GroEL/ES [3] it was 2.5 µM; at HSP60/HSP10 [8], 7.4 µM; on E. coli GroEL/ES [9], > 62.5 µM; at E. coli GroEL/ES [11], 2.5 µM; at E. coli GroEL/ES [13], 3 µM.
On to `Nc1nnc(SCC(=O)c2ccc(-c3ccccc3)cc2)s1`, for which the EC50 (in the assay on Staphylococcus aureus [1]; in the assay with Enterococcus faecium; in the assay on Enterobacter cloacae; with Acinetobacter baumannii; in [4]; in the assay on Pseudomonas aeruginosa) was > 100 µM each time. The EC50 in the assay on Escherichia coli [5], in the assay with HEK293, in the assay with Staphylococcus aureus [6], in the assay on Bacillus subtilis, with Escherichia coli [7] and in the assay on Escherichia coli [10] was > 100 µM in each case. In addition, the EC50 in [12] is > 100 µM. For the same compound, the IC50 on HSP60/HSP10 [2] was > 250 µM; on HSP60/HSP10 [8] it was > 100 µM; on E. coli GroEL/ES [9], > 62.5 µM; on E. coli GroEL/ES [11], 79 µM; on E. coli GroEL/ES [14] it was 107 µM.
With `COc1cccc(/C=C2/SC(=S)N(CCC(=O)Nc3ccc(O)cc3)C2=O)c1`, the EC50 was 80 µM in the assay on Staphylococcus aureus [1]; > 100 µM in the assay on Enterococcus faecium; > 100 µM in the assay on Enterobacter cloacae; > 100 µM with Acinetobacter baumannii; > 100 µM in assay [4]; > 100 µM in the assay on Pseudomonas aeruginosa. Moreover, the EC50 in the assay with Escherichia coli [5], in the assay on HEK293, in the assay with Staphylococcus aureus [6], in the assay on Bacillus subtilis, in the assay with Escherichia coli [7] and with Escherichia coli [10] was > 100 µM in each case. In [12], the EC50 was > 100 µM. Moreover, the IC50 is > 250 µM at HSP60/HSP10 [2]; 12 µM at E. coli GroEL/ES [3]; 13 µM at HSP60/HSP10 [8]; > 62.5 µM on E. coli GroEL/ES [9]; 9.6 µM on E. coli GroEL/ES [11]; 4.7 µM at E. coli GroEL/ES [13].
As to `O=c1c([N+](=O)[O-])c(Cl)c2ccccc2n1Cc1ccccc1`, the EC50 (in the assay with Staphylococcus aureus [1]; in the assay on Enterococcus faecium; in the assay with Enterobacter cloacae; in the assay on Acinetobacter baumannii; in [4]; in the assay with Pseudomonas aeruginosa) was > 100 µM in each case. Moreover, the EC50 is > 100 µM in the assay with Escherichia coli [5]; 17 µM with HEK293; 21 µM with Staphylococcus aureus [6]; 2.8 µM in the assay on Bacillus subtilis; > 100 µM with Escherichia coli [7]; > 100 µM in the assay with Escherichia coli [10]. Moreover, the EC50 in assay [12] is 3.6 µM. Also, the IC50 at HSP60/HSP10 [2] is > 250 µM; on E. coli GroEL/ES [3], > 100 µM; at HSP60/HSP10 [8], 2.8 µM; at E. coli GroEL/ES [9], > 62.5 µM; on E. coli GroEL/ES [11], 22 µM; on E. coli GroEL/ES [13], 5.4 µM.
In the case of `COc1ccc(C(=O)N/N=C/c2ccc(O)c3ncccc23)cc1`, the EC50 is > 100 µM with Staphylococcus aureus [1]; > 100 µM with Enterococcus faecium; > 100 µM with Enterobacter cloacae; 32 µM with Acinetobacter baumannii; 95 µM in [4]; > 100 µM in the assay with Pseudomonas aeruginosa. Further, the EC50 with Escherichia coli [5] was > 100 µM; with HEK293, 7.7 µM; in the assay on Staphylococcus aureus [6], 56 µM; in the assay with Bacillus subtilis it was 83 µM; with Escherichia coli [7], 19 µM; in the assay on Escherichia coli [10], > 100 µM. Further, the 50% effective concentration (EC50) in assay [12] worked out at 15 µM. The IC50 on HSP60/HSP10 [2] was > 250 µM; on E. coli GroEL/ES [3], 52 µM; at HSP60/HSP10 [8], > 100 µM; at E. coli GroEL/ES [9], > 62.5 µM; at E. coli GroEL/ES [11] it was 18 µM; on E. coli GroEL/ES [13] it was 31 µM.
